Drawing on the array DNA melting data of Ke et al. (doi:10.1101/2024.01.08.574731), this text covers folding enthalpy and Tm for 37 sequences.

Data set [1] can be described thus: folding enthalpy; higher = less favourable; fluorescence melt of hairpins on a sequencing array, two-state fit. The conditions noted are these: sodium 0.088 M. In a few lines:
(§1)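 Folding enthalpy and melting temperature were estimated with bootstrapped two-state fits and combined across four replicates by inverse-variance weighting, with fitted temperatures raised by 9.35 °C to match UV melts. The data were Cy3 fluorescence of library hairpins, with annealed Cy3 and quencher oligos, on a sequenced MiSeq flow cell in 50 mM Na-HEPES pH 8.0, 25 mM NaCl, imaged in 2.5 °C steps up to 60 °C and normalised to pre-quench Cy3 and control constructs.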

Data set [2] can be described thus: melting temperature; fluorescence melt of hairpins on a sequencing array, two-state fit, raised by 9.35 °C to match UV melts. The conditions noted are these: sodium 0.088 M. In a few lines: as §1

As to GCACCCGGAAACAGGCGC ((.((.(....).)).)), the folding enthalpy in data set [1] was -22.3 kcal/mol. The Tm in data set [2] was found to be 32.8 °C.
In the case of GCACCCGGAAACAGGTGC (((((.(....).))))), the folding enthalpy in data set [1] was -34.6 kcal/mol. Besides, the Tm in data set [2] is 52.4 °C.
GCACCCGGAAACGGGTAC (.(((((....))))).): the folding enthalpy in data set [1] was -12.7 kcal/mol. Also, the Tm in data set [2] came to 45.1 °C.
The corresponding values for GCACCGCGAAAGCAGCGC ((.(.((....)).).)) are -18.2 kcal/mol and 46.5 °C.
The matching figures for GCACCGCGAAAGCAGTGC ((((.((....)).)))): -25.6 kcal/mol and 65 °C.
GCACCGCGAAAGCCGGGC ((.(.((....)).).)): the folding enthalpy in data set [1] was -20.6 kcal/mol. Moreover, the Tm in data set [2] came out at 54.5 °C.
The matching figures for GCACCGGGAAACCGATGC (((.(((....))).))): -25.2 kcal/mol and 50.6 °C.
Regarding GCACCGTCGAAAGACTGC (((..(((....)))))), the folding enthalpy in data set [1] is -17.7 kcal/mol. In addition, the Tm in data set [2] is 35.9 °C.
The corresponding values for GCACGAGCGAAAGCTTGC (((..(((....)))))) are -11.3 kcal/mol and 41 °C.
The matching figures for GCACGAGGAAACTCATGC (((.(((....))).))): -28.8 kcal/mol and 41.2 °C.
The matching figures for GCACGAGGAAACTCGCAC (..((((....))))..): -8.67 kcal/mol and 25.5 °C.
In the case of GCACGAGGAAACTTGTGC ((((.((....)).)))), the folding enthalpy in data set [1] was -43.5 kcal/mol. Also, the Tm in data set [2] is 54.5 °C.
The matching figures for GCACGATCGAAAGATTGC (((..(((....)))))): -18.7 kcal/mol and 31.7 °C.
With GCACGCGGAAACACGTGC (((((.(....).))))), in data set [1], the folding enthalpy was -51.2 kcal/mol. In data set [2], the Tm was found to be 57.1 °C.
The corresponding values for GCACGCGGAAACGTGTGC ((((.((....)).)))) are -46 kcal/mol and 66.7 °C.
The corresponding values for GCACGCTCGAAAGAGTGC (((..(((....)))))) are -20.9 kcal/mol and 50.2 °C.
The corresponding values for GCACGGCGAAAGCAGAGC ((.(.((....)).).)) are -20 kcal/mol and 53 °C.
As for GCACGGCGAAAGCAGGGC ((.(.((....)).).)), in data set [1], the folding enthalpy is -36 kcal/mol. The Tm in data set [2] was 65.8 °C.
On to GCACGGCGAAAGCCTGC (((.(((....)))))), for which the folding enthalpy in data set [1] was -18.1 kcal/mol. For the same sequence, the Tm in data set [2] was found to be 58.7 °C.
In the case of GCACGGCGAAAGCGCTGC (((..((....))..))), the folding enthalpy in data set [1] is -17.5 kcal/mol. For the same sequence, the Tm in data set [2] is 52 °C.
The matching figures for GCACGGCGAAAGCTGAGC ((.(.((....)).).)): -19 kcal/mol and 55.8 °C.
For the sequence GCACGGCGAAAGCTGGGC ((.(.((....)).).)), the folding enthalpy in data set [1] was -31.5 kcal/mol. Further, the Tm in data set [2] was 67.5 °C.
The corresponding values for GCACGGGGAAACCCGCAC (..((((....))))..) are -9.35 kcal/mol and 25.2 °C.
The corresponding values for GCACTACGAAAGTATTGC (((.(((....))).))) are -31.2 kcal/mol and 45.9 °C.
In the case of GCACTCCGAAAGGAATGC (((.(((....))).))), the folding enthalpy in data set [1] was -38.6 kcal/mol. Besides, the Tm in data set [2] was determined as 51.1 °C.
The matching figures for GCACTCCGAAAGGACTGC (((.(((....))).))): -18.5 kcal/mol and 40.4 °C.
The matching figures for GCACTCGAAAGAGAGTGC ((((((....)))..))): -38.7 kcal/mol and 59.9 °C.
Consider GCACTCGAAAGAGCGTGC ((((((....)))..))), for which, in data set [1], the folding enthalpy was -25.9 kcal/mol. Further, the Tm in data set [2] is 43.2 °C.
The corresponding values for GCACTCGAAAGAGCTGC ((((((....))).))) are -28.3 kcal/mol and 48.1 °C.
With GCACTCGAAAGAGCTTGC ((((((....)))..))), the folding enthalpy in data set [1] is -19.1 kcal/mol. The Tm in data set [2] was 36.6 °C.
The corresponding values for GCACTCGAAAGAGGTTGC ((((((....)))..))) are -18.6 kcal/mol and 37.6 °C.
The corresponding values for GCACTCGAAAGAGTTTGC ((((((....)))..))) are -17.5 kcal/mol and 35.9 °C.
The matching figures for GCACTGCGAAAGCAACGC ((..(((....)))..)): -14.2 kcal/mol and 36.2 °C.
Consider GCACTGCGAAAGCACGGC ((..(((....)))..)), for which the folding enthalpy in data set [1] was -17.6 kcal/mol. Moreover, in data set [2], the Tm came to 38.4 °C.
The corresponding values for GCACTGCGAAAGCCATGC (((..((....))..))) are -14.7 kcal/mol and 38.1 °C.
With GCACTGCGAAAGCTGGGC ((.(.((....)).).)), the folding enthalpy in data set [1] was -36.6 kcal/mol. For the same sequence, the Tm in data set [2] turned out to be 64.3 °C.
The matching figures for GCACTGGGAAACCAGTAC (.(((((....))))).): -14.9 kcal/mol and 38.1 °C.
